Results published in ChEMBL document CHEMBL1221342, “Synthesis and in vitro antitumor activity of new 4,5-dihydropyrazole derivatives” (Bioorg Med Chem, 2010).

Tested on: NCI-H460
Assay: Cytotoxicity against human NCI-H460 cells after 72 hrs by SRB assay
Type: functional, cell-based
Conditions: NCI-H460, 72 h
Procedure, shortened: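 NCI-H460 (ATCC) cells seeded in 96-well plates in growth medium. Scalar drug concentrations added 24 h after plating, then 72 h exposure. Surviving cells stained with sulforhodamine B, OD read at 570 nm. IC50 (50% growth inhibition) fitted from dose–response curves. Mean ± SE of at least three independent experiments.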
With COc1cc(C2=NN(C(=O)COC(C)=O)C(c3cc(OC)c(OC)c(OC)c3)C2)ccc1O (centres undefined) the IC50 was 4.5 µM.
In the case of COc1cc(C2CC(c3ccc(C)cc3)=NN2C(=O)CO)cc(OC)c1OC (centres undefined), the IC50 is reported as 0.69 µM.
For COc1cc(C2CC(c3cccc(Br)c3)=NN2C(=O)CO)cc(OC)c1OC (centres undefined), the IC50 was 1.1 µM.
For COc1cc(C2CC(c3ccc(N(C)C)cc3)=NN2C(=O)CO)cc(OC)c1OC (centres undefined), the IC50 was 1.3 µM.
CCN(CC)c1ccc(C2=NN(C(=O)CO)C(c3cc(OC)c(OC)c(OC)c3)C2)cc1 (centres undefined) gave an IC50 of 0.95 µM.
For COc1cc(C2=NN(C(=O)CO)C(c3cc(OC)c(OC)c(OC)c3)C2)ccc1O (centres undefined), the IC50 was 1.85 µM.
Work on COc1cc(C2=NNC(c3cccc(O)c3)C2)cc(OC)c1OC (centres undefined) yielded an IC50 of over 20 µM.
COc1cccc(C2CC(c3cc(OC)c(OC)c(OC)c3)=NN2)c1 (centres undefined) showed an IC50 of 11.6 µM.
Compound COc1cc(C2CC(c3ccc(C)cc3)=NN2)cc(OC)c1OC (centres undefined) has an IC50 of over 20 µM.
Work on COc1cc(C2CC(c3ccc(F)cc3)=NN2)cc(OC)c1OC (centres undefined) yielded an IC50 of over 20 µM.
For COc1cc(C2CC(c3cccc(Br)c3)=NN2)cc(OC)c1OC (centres undefined), the IC50 was over 20 µM.
COc1cc(C2CC(c3ccc(Br)cc3)=NN2)cc(OC)c1OC (centres undefined) showed an IC50 of over 20 µM.
Work on COc1cc(C2CC(c3cccc(O)c3)=NN2)cc(OC)c1OC (centres undefined) yielded an IC50 of over 20 µM.
With COc1cccc(C2=NNC(c3cc(OC)c(OC)c(OC)c3)C2)c1 (centres undefined) the IC50 was over 20 µM.
For COc1ccc(C2=NNC(c3cc(OC)c(OC)c(OC)c3)C2)cc1 (centres undefined), the IC50 was over 20 µM.
COc1cc(C2CC(c3ccc(SC)cc3)=NN2)cc(OC)c1OC (centres undefined) showed an IC50 of over 20 µM.
COc1cc(C2CC(c3ccc(N(C)C)cc3)=NN2)cc(OC)c1OC (centres undefined) showed an IC50 of over 20 µM.
Compound CCN(CC)c1ccc(C2=NNC(c3cc(OC)c(OC)c(OC)c3)C2)cc1 (centres undefined) has an IC50 of over 20 µM.
Compound COc1cc(C2=NNC(c3cc(OC)c(OC)c(OC)c3)C2)ccc1O (centres undefined) has an IC50 of over 20 µM.
Work on COc1cc(C2=NN(C(C)=O)C(c3cccc(O)c3)C2)cc(OC)c1OC (centres undefined) yielded an IC50 of over 20 µM.
Compound COc1ccc(C2CC(c3cc(OC)c(OC)c(OC)c3)=NN2C(C)=O)cc1 (centres undefined) has an IC50 of over 20 µM.
For COc1cc(C2=NN(C(C)=O)C(c3ccc(N(C)C)cc3)C2)cc(OC)c1OC (centres undefined), the IC50 was over 20 µM.
For CCN(CC)c1ccc(C2CC(c3cc(OC)c(OC)c(OC)c3)=NN2C(C)=O)cc1 (centres undefined), the IC50 was 13.8 µM.
In the case of COc1cc(C2CC(c3ccc(C)cc3)=NN2C(C)=O)cc(OC)c1OC (centres undefined), the IC50 is reported as 1.3 µM.
For COc1cc(C2CC(c3ccc(F)cc3)=NN2C(C)=O)cc(OC)c1OC (centres undefined), the IC50 was 12 µM.
Work on COc1cc(C2CC(c3ccc(Cl)cc3)=NN2C(C)=O)cc(OC)c1OC (centres undefined) yielded an IC50 of 11.9 µM.
Compound COc1cc(C2CC(c3ccc(Br)cc3)=NN2C(C)=O)cc(OC)c1OC (centres undefined) has an IC50 of 6 µM.
In the case of COc1cccc(C2=NN(C(C)=O)C(c3cc(OC)c(OC)c(OC)c3)C2)c1 (centres undefined), the IC50 is reported as over 20 µM.
For COc1ccc(C2=NN(C(C)=O)C(c3cc(OC)c(OC)c(OC)c3)C2)cc1 (centres undefined), the IC50 was over 20 µM.
COc1cc(C2CC(c3ccc(SC)cc3)=NN2C(C)=O)cc(OC)c1OC (centres undefined) showed an IC50 of 8 µM.
COc1cc(C2CC(c3cccc(N)c3)=NN2C(C)=O)cc(OC)c1OC (centres undefined) gave an IC50 of 0.74 µM.
COc1cc(C2CC(c3ccc(N)cc3)=NN2C(C)=O)cc(OC)c1OC (centres undefined) showed an IC50 of 2.6 µM.
COc1cc(C2CC(c3ccc(C)cc3)=NN2C(=O)COC(C)=O)cc(OC)c1OC (centres undefined) showed an IC50 of 3.3 µM.
Work on COc1cc(C2CC(c3cccc(Br)c3)=NN2C(=O)COC(C)=O)cc(OC)c1OC (centres undefined) yielded an IC50 of over 20 µM.
For COc1cc(C2CC(c3ccc(N(C)C)cc3)=NN2C(=O)COC(C)=O)cc(OC)c1OC (centres undefined), the IC50 was over 20 µM.
CCN(CC)c1ccc(C2=NN(C(=O)COC(C)=O)C(c3cc(OC)c(OC)c(OC)c3)C2)cc1 (centres undefined) showed an IC50 of 5 µM.
COc1cccc(C2CC(c3cc(OC)c(OC)c(OC)c3)=NN2C(C)=O)c1 (centres undefined) gave an IC50 of over 20 µM.

Tested on: not listed separately
Assay: Inhibition of tubulin polymerization
Conditions: not given
Procedure, shortened: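 Tubulin (3 mg/mL HTS) in G-PEM buffer plus 5% glycerol, prepared at 4 °C, incubated at 37 °C with or without compound. Polymerization followed by A340 over 60 min. Polymer taken as the AUC, with untreated control AUC set to 100%. IC50 derived by non-linear regression.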
In the case of COc1cc(C2CC(c3ccc(C)cc3)=NN2C(=O)CO)cc(OC)c1OC (centres undefined), the IC50 is reported as 7.72 µM.
In the case of CCN(CC)c1ccc(C2=NN(C(=O)CO)C(c3cc(OC)c(OC)c(OC)c3)C2)cc1 (centres undefined), the IC50 is reported as 6.14 µM.
Work on COc1cc(C2CC(c3ccc(C)cc3)=NN2)cc(OC)c1OC (centres undefined) yielded an IC50 of over 10 µM.
With CCN(CC)c1ccc(C2=NNC(c3cc(OC)c(OC)c(OC)c3)C2)cc1 (centres undefined) the IC50 was over 10 µM.
Compound COc1cc(C2CC(c3ccc(C)cc3)=NN2C(C)=O)cc(OC)c1OC (centres undefined) has an IC50 of over 10 µM.
Work on COc1cc(C2CC(c3cccc(N)c3)=NN2C(C)=O)cc(OC)c1OC (centres undefined) yielded an IC50 of over 10 µM.
Compound COc1cc(C2CC(c3ccc(N)cc3)=NN2C(C)=O)cc(OC)c1OC (centres undefined) has an IC50 of 10 µM.
